Key:
Assay type in all cases: functional
HOP-62 = assay: Growth inhibition of human HOP62 cells after 48 hrs; settings: HOP-62, 48 h; for TGI: read-out: pTGI (converted)
Outline: (§1)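 NCI ~60-line screen. Cells were grown in RPMI 1640 with 5% FBS and 2 mM L-glutamine and plated at 5000–40000 cells/well. After a 24 h preincubation, five drug concentrations from DMSO stocks were added for 48 h at 37 °C. Cells were TCA-fixed, stained with SRB and read at 515 nm. GI50 was taken from time-zero and control absorbances and reported as pGI50.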

OVCAR-5 = assay: Growth inhibition of human OVCAR5 cells after 48 hrs; settings: OVCAR-5, 48 h; for TGI: read-out: pTGI (converted); outline: as §1
SNB-19 = assay: Growth inhibition of human SNB19 cells after 48 hrs; settings: SNB-19, 48 h
Outline: (§2)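 NCI 60-line screen: cells in RPMI 1640 with 5% FBS and 2 mM L-glutamine, plated at 5000–40000 cells/well, grown 24 h (37 °C, 5% CO₂), then exposed to five 10-fold or ½-log dilutions (DMSO stock) for 48 h. Fixed with TCA (final 10% for adherent cells, 16% for suspension cells), then SRB stained with absorbance at 515 nm. GI50 from percentage growth relative to time-zero and control wells.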

LOX IMVI = assay: Growth inhibition of human LOXIMVI cells after 48 hrs; settings: for TGI: read-out: pTGI (converted); outline: as §1
MCF7 = assay: Growth inhibition of human MCF7 cells after 48 hrs; settings: MCF7, 48 h; for TGI: read-out: pTGI (converted); outline: as §1
DU-145 = assay: Growth inhibition of human DU145 cells after 48 hrs; settings: DU-145, 48 h; for TGI: read-out: pTGI (converted); outline: as §1
SR = assay: Growth inhibition of human SR cells after 48 hrs; outline: as §2
ACHN = assay: Growth inhibition of human ACHN cells after 48 hrs; settings: for TGI: read-out: pTGI (converted); outline: as §1
HL-60 = assay: Growth inhibition of human HL60 cells after 48 hrs; settings: HL-60, 48 h; for TGI: read-out: pTGI (converted); outline: as §1
HT-29 = assay: Growth inhibition of human HT29 cells after 48 hrs; settings: HT-29, 48 h; for TGI: read-out: pTGI (converted); outline: as §1
K562 = assay: Growth inhibition of human K562 cells after 48 hrs; settings: K562, 48 h; for TGI: read-out: pTGI (converted); outline: as §1
MOLT-4 = assay: Growth inhibition of human MOLT4 cells after 48 hrs; settings: MOLT-4, 48 h; for TGI: read-out: pTGI (converted); outline: as §1
NCI-H226 = assay: Growth inhibition of human NCI-H226 cells after 48 hrs; settings: NCI-H226, 48 h; for CC50: read-out: Log LC50 (the source's name) (converted); for TGI: read-out: pTGI; outline: as §1
PC-3 = assay: Growth inhibition of human PC3 cells after 48 hrs; settings: PC-3, 48 h; for TGI: read-out: pTGI (converted); outline: as §1
SK-MEL-2 = assay: Growth inhibition of human SK-MEL2 cells after 48 hrs; settings: SK-MEL-2, 48 h; for TGI: read-out: pTGI (converted); outline: as §1
SNB-75 = assay: Growth inhibition of human SNB75 cells after 48 hrs; settings: SNB-75, 48 h; outline: as §2
SW-620 = assay: Growth inhibition of human SW620 cells after 48 hrs; settings: SW-620, 48 h; for TGI: read-out: pTGI (converted); outline: as §2
SF-539 = assay: Growth inhibition of human SF539 cells after 48 hrs; settings: SF-539, 48 h; for TGI: read-out: pTGI (converted); outline: as §1
KM12 = assay: Growth inhibition of human KM12 cells after 48 hrs; settings: KM12, 48 h; for TGI: read-out: pTGI (converted); outline: as §1
HCC 2998 = assay: Growth inhibition of human HCC2998 cells after 48 hrs; settings: HCC 2998, 48 h; for TGI: read-out: pTGI (converted); outline: as §1
OVCAR-4 = assay: Growth inhibition of human OVCAR4 cells after 48 hrs; settings: OVCAR-4, 48 h; for TGI: read-out: pTGI (converted); outline: as §1
UACC-62 = assay: Growth inhibition of human UACC62 cells after 48 hrs; settings: UACC-62, 48 h; for TGI: read-out: pTGI (converted); outline: as §2
SK-MEL-28 = assay: Growth inhibition of human SK-MEL28 cells after 48 hrs; settings: SK-MEL-28, 48 h; for TGI: read-out: pTGI (converted); outline: as §1
IGROV-1 = assay: Growth inhibition of human IGROV1 cells after 48 hrs; settings: IGROV-1, 48 h; outline: as §1

`Cn1c2ccccc2c2c(=O)n(CCCC(=O)NCCc3c[nH]cn3)c3c(-c4ccccc4)nnn3c21` showed a GI50 (HOP-62) of 7.59 µM, an LC50 (HOP-62) of 37.2 µM and a TGI (HOP-62) of 17 µM. The GI50 (OVCAR-5) was 11 µM, the LC50 (concentration killing 50% of cells) (OVCAR-5) was 38 µM and the TGI (OVCAR-5) was 20.4 µM. For the same compound, the GI50 (SNB-19) was 11.7 µM, the LC50 (SNB-19) was 49 µM and the TGI (SNB-19; read-out: pTGI (converted)) was 24 µM. The GI50 (LOX IMVI) was 11.2 µM, the LC50 (lethal concentration, 50% cell kill) (LOX IMVI) was 46.8 µM and the TGI (LOX IMVI) was 22.9 µM. For the same compound, the GI50 (MCF7) was 12.9 µM, the LC50 (MCF7) was > 50.1 µM and the TGI (MCF7) was 30.2 µM. The GI50 (DU-145) was 6.92 µM, the LC50 (DU-145) was 27.5 µM and the TGI (DU-145) was 13.8 µM. For the same compound, the GI50 (SR) was 4.07 µM, the LC50 (SR) was > 50.1 µM and the TGI (SR; read-out: pTGI (converted)) was > 50.1 µM. It also gave a GI50 (ACHN) of 9.77 µM, an LC50 (ACHN) of 33.1 µM and a TGI (ACHN) of 17.8 µM. For the same compound, the GI50 (HL-60) was 11.7 µM, the LC50 (HL-60) was > 50.1 µM and the TGI (HL-60) was 28.2 µM. For the same compound, the GI50 (HT-29) was 8.51 µM, the LC50 (concentration killing 50% of cells) (HT-29) was 37.2 µM and the TGI (HT-29) was 17.8 µM. For the same compound, the GI50 (K562) was 8.91 µM, the LC50 (K562) was > 50.1 µM and the TGI (K562) was 26.9 µM. For the same compound, the GI50 (MOLT-4) was 3.98 µM, the LC50 (MOLT-4) was > 50.1 µM and the TGI (MOLT-4) was 21.4 µM. For the same compound, the GI50 (NCI-H226) was > 50.1 µM, the CC50 (NCI-H226) was > 50.1 µM and the TGI (NCI-H226) was > 50.1 µM. For the same compound, the GI50 (PC-3) was 8.91 µM, the LC50 (PC-3) was 44.7 µM and the TGI (PC-3) was 20 µM. It also gave a GI50 (SK-MEL-2) of 10.2 µM, an LC50 (SK-MEL-2) of 42.7 µM and a TGI (SK-MEL-2) of 20.9 µM. It also gave a GI50 (SNB-75) of 10.5 µM, an LC50 (SNB-75) of 33.1 µM and a TGI (SNB-75; read-out: pTGI (converted)) of 18.6 µM. For the same compound, the GI50 (SW-620) was 12.9 µM, the LC50 (lethal concentration, 50% cell kill) (SW-620) was > 50.1 µM and the TGI (SW-620) was 30.2 µM. The GI50 (SF-539) was 9.33 µM, the LC50 (concentration killing 50% of cells) (SF-539) was 31.6 µM and the TGI (SF-539) was 17.4 µM. The GI50 (KM12) was 8.13 µM, the LC50 (KM12) was 35.5 µM and the TGI (KM12) was 17 µM. It also gave a GI50 (HCC 2998) of 9.55 µM, an LC50 (HCC 2998) of 40.7 µM and a TGI (HCC 2998) of 20 µM. For the same compound, the GI50 (OVCAR-4) was 10.2 µM, the LC50 (OVCAR-4) was 41.7 µM and the TGI (OVCAR-4) was 20.4 µM. It also gave a GI50 (UACC-62) of 9.77 µM, an LC50 (UACC-62) of 31.6 µM and a TGI (UACC-62) of 17.8 µM. It also gave a GI50 (SK-MEL-28) of 8.91 µM, an LC50 (SK-MEL-28) of 32.4 µM and a TGI (SK-MEL-28) of 17 µM.
In the case of `CCOC(=O)CNC(=O)CCCn1c(=O)c2c3ccccc3n(C)c2n2nnc(-c3ccccc3)c12`, the GI50 (HOP-62) is reported as 5.89 µM, the LC50 (HOP-62) is reported as > 50.1 µM and the TGI (HOP-62) is reported as 17.8 µM. For the same compound, the GI50 (OVCAR-5) was 27.5 µM, the LC50 (concentration killing 50% of cells) (OVCAR-5) was > 50.1 µM and the TGI (OVCAR-5) was > 50.1 µM. The LC50 (SNB-19) was 17 µM, the GI50 (LOX IMVI) was 25.1 µM and the LC50 (lethal concentration, 50% cell kill) (LOX IMVI) was > 50.1 µM. For the same compound, the TGI (LOX IMVI) was > 50.1 µM, the GI50 (MCF7) was 31.6 µM and the LC50 (MCF7) was > 50.1 µM. The TGI (MCF7) was > 50.1 µM, the GI50 (DU-145) was 32.4 µM and the LC50 (DU-145) was > 50.1 µM. For the same compound, the TGI (DU-145) was > 50.1 µM, the GI50 (ACHN) was 9.33 µM and the LC50 (ACHN) was > 50.1 µM. The TGI (ACHN) was 33.9 µM, the GI50 (IGROV-1) was 8.91 µM and the LC50 (IGROV-1) was > 50.1 µM. The TGI (IGROV-1; read-out: pTGI (converted)) was 30.2 µM, the GI50 (HL-60) was 20.4 µM and the LC50 (HL-60) was > 50.1 µM. For the same compound, the TGI (HL-60) was > 50.1 µM, the GI50 (HT-29) was > 50.1 µM and the LC50 (concentration killing 50% of cells) (HT-29) was > 50.1 µM. The TGI (HT-29) was > 50.1 µM, the GI50 (K562) was 4.68 µM and the LC50 (K562) was > 50.1 µM. For the same compound, the TGI (K562) was > 50.1 µM, the GI50 (MOLT-4) was > 50.1 µM and the LC50 (MOLT-4) was > 50.1 µM. The TGI (MOLT-4) was > 50.1 µM, the GI50 (NCI-H226) was 25.1 µM and the CC50 (NCI-H226) was > 50.1 µM. The TGI (NCI-H226) was > 50.1 µM, the GI50 (PC-3) was 8.51 µM and the LC50 (PC-3) was > 50.1 µM. For the same compound, the TGI (PC-3) was > 50.1 µM, the GI50 (SK-MEL-2) was 9.55 µM and the LC50 (SK-MEL-2) was > 50.1 µM. For the same compound, the TGI (SK-MEL-2) was 28.8 µM, the GI50 (SNB-75) was 1.12 µM and the LC50 (SNB-75) was 17 µM. The GI50 (SW-620) was > 50.1 µM, the LC50 (lethal concentration, 50% cell kill) (SW-620) was > 50.1 µM and the TGI (SW-620) was > 50.1 µM. It also gave a GI50 (SF-539) of 4.27 µM, an LC50 (concentration killing 50% of cells) (SF-539) of 28.8 µM and a TGI (SF-539) of 11.7 µM. The GI50 (KM12) was > 50.1 µM, the LC50 (KM12) was > 50.1 µM and the TGI (KM12) was > 50.1 µM. For the same compound, the GI50 (HCC 2998) was > 50.1 µM, the LC50 (HCC 2998) was > 50.1 µM and the TGI (HCC 2998) was > 50.1 µM. The GI50 (OVCAR-4) was > 50.1 µM, the LC50 (OVCAR-4) was > 50.1 µM and the TGI (OVCAR-4) was > 50.1 µM. For the same compound, the GI50 (UACC-62) was 7.24 µM, the LC50 (UACC-62) was > 50.1 µM and the TGI (UACC-62) was 21.9 µM. For the same compound, the GI50 (SK-MEL-28) was > 50.1 µM, the LC50 (SK-MEL-28) was > 50.1 µM and the TGI (SK-MEL-28) was > 50.1 µM.

Source: ChEMBL document CHEMBL1142436, “Design and synthesis of 4-substituted indolo[3,2-e][1,2,3]triazolo[1,5-a]pyrimidine derivatives with antitumor activity” (2008)
